Results published in the RNAGym collection of RNA variant scans (doi:10.1126/science.aae0568).
Fewer inactive variants are shown than the library holds.

B1: tRNA (parent)
chain: GUUCCGUUGGCGUAAUGGUAACGCGUCUCCCUCCUAAGGAGAAGACUGCGGGUUCGAGUCCCGUACGGAACG

Variants of: B1
Assay: yeast fitness relative to wild type (ratio to wild type); higher = fitter; tRNA-Arg(CCU), competitive growth, 37 C, YPD
Summary of the method: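 Gene amplicons from the start population and from each of six end populations were read by 100-nucleotide paired-end sequencing. Those end populations came from pooled Saccharomyces cerevisiae strains carrying tRNA-Arg(CCU) gene variants at the native locus, competed in YPD at 37°C for 24 hours. Fitness relative to wild type was worked out from changes in genotype frequencies. Genotypes needed ≥ 100 starting reads, and estimates < 0.5 were set to 0.5.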

| Variant | yeast fitness |
| --- | --- |
| GUUCCGUUGGCGUAAUGGUAACGCCUCUCCUACCUAAGGAGAAGACUGUGGGUUCGAGUCCCGUACGGAACG [G25C C31U U32A C49U] | ≤ 0.5 |
| GUUCCGUCGGCGUAAUGGUAACGCGUCUCCCUCCUAAGGAGAAGACUGCGGGUUCUAGUCCCGUACGGAACG [U8C G56U] | 0.755 |
| GUUCCGUUGGCGUAAUGGUAACGCAUCUCCCUCCUAAGGAGAAGACUGCGGAUUCGAGUCCCGUAUGGAACG [G25A G52A C66U] | 0.637 |
| GUUCCGUUGGCGCAAUGAUAACGCGUCUCCCUCCUAAGGAAAAGACUGCGGGUUCGAGUCCGGUUCGGAACG [U13C G18A G41A C62G A65U] | 0.619 |
| GUUCCGUUGGCGUAAUAGUAACGCGUCUCCCUCCUAAGGAGAAGAAUGCGGGUUCGAGUCCCGUGCGGAACG [G17A C46A A65G] | ≤ 0.5 |
| GUUCCGUUAGUGUAAUGGUAACGCGUCUCCCUCCUAAGGAGAAGACUGCGGGUUGGAGUCCCGUACGGAACG [G9A C11U C55G] | 0.601 |
| GUUCCGUUGGCGUAAUGGUAACGCGUGUCCCUCCUAAGGAGAGGACGGCGGGUUCGAGUCCCGUACGGAGCG [C27G A43G U47G A70G] | ≤ 0.5 |
| GUUCCGUUGGCGUAAGGGUAACGCGUCUCCCCCCUAAGGAGAAGACUGCGGGUUCGAGUCCCGUACGGAGCG [U16G U32C A70G] | 0.984 |
| GUUCCGAUGGCGUAAUGGUAACGCGUCUCCCUCCUGAGGAGAGGACUGCGGGUUCGAGUCCAGUACGGAACG [U7A A36G A43G C62A] | ≤ 0.5 |
| GUUCCAUUGGCGUAAUGGUAACGCCUCUCCCUCCUAAGGAGAAGACUGCGGGUUCGAGUCCCGUUCGGAACG [G6A G25C A65U] | 0.663 |
| GUUACGUUGGCGUAAUGGUAACGCGUCUCCCUCCCAAGGAGAAGACUGCGGGUUCGAGUCCCGUACGGAACG [C4A U35C] | 0.834 |
| GUUCCGUUGGCGUAAUGGUAAGGCGUCUGCCUCCUAAGGAGAAGACUGCGGGUUCGAGUCCCGUAAGGUACG [C22G C29G C66A A69U] | ≤ 0.5 |
| GUUCCGUUGGCCUAAUGGUAACGCGUCUCCCUCCUAAGGAGAAGACUGCGGGUUCGAGUCUCGUACGGAACG [G12C C61U] | 0.746 |
| GUUUCGUUGGCGUAAUGGUAACGCGUCUCCCUCCUAAGGAGAAGAGUGCGGGUUCGAGUCCCGUAGGGAACG [C4U C46G C66G] | 0.539 |
| GCUUCGUUGGCGUAAUGGUAACGCGUUUCCCUCCUAAGGAGAAGCCUACGGGUUCCAGUCCCGUACGGAACG [U2C C4U C27U A45C G48A G56C] | ≤ 0.5 |
| GUUCCGUUGGCGUAAUGGUAACCCGUCUCCCUCCUAAGGAGAGGACUGCGGGUUCGACUCCCGGACGGAACG [G23C A43G G58C U64G] | 0.57 |
| GUUCCGUUGGCGUAAUGGUAACACGUCCCACUCCUAAGGAGAAGAUUGCGGGUUCGAGUCCCGUACGGAUCG [G23A U28C C30A C46U A70U] | ≤ 0.5 |
| GUUCCGUUGGCGUAAUGGUAACGCGUCUCCCUCCUGAGGAGAGGACUGCGGGUUCGAGUCCCGUACGGAACG [A36G A43G] | 0.975 |
| GUUCCGUUGGCGUAAUGGUAACGCGUCUCCCUCCUAAGGAGACGACUACGGGUUCGAGUCCCGUACGGACCG [A43C G48A A70C] | 1.13 |

| Variant | yeast fitness |
| --- | --- |
| GUUCCGUUGGCGUAAUGGUAACGCGUCUCCCUCCUAAGGAGAAGACUGCGGGUUCGGGACCUGUACGGAACG [A57G U59A C62U] | ≤ 0.5 |
| GUUGCAUUGGCGUAAUGGUACCGCGUCUCCCUCCUAAGGAGAAGACUGCGGGAACGAGUCCCGUACGGAACG [C4G G6A A21C U53A U54A] | ≤ 0.5 |
| GUUCCGUUGGGGUAAUGGUAACGCGUCUGCCUCCUAAGGAGAAGUCUGCGGGUUCGAGUCCCGUACGGAACG [C11G C29G A45U] | ≤ 0.5 |
| GUUCCGUUGGCGUAAUGGUAACGCGUAUCCCUUCUAAGGAGAACUCUGCCGGUUCGAGUCCCGUACAGAACG [C27A C33U G44C A45U G50C G67A] | ≤ 0.5 |
| GCUCCGUUGGCGUAAUGGUAACGCGUCUCCCUCCUAAGGAGAUGACUGCGGGUUCGAGUCCCGUACGGAACG [U2C A43U] | 0.989 |
| GUUCCGUUGGCGUAAUGGUAACGCGACUCCCUCCUAAGGAGAAGACUGCGGGUUCGAGUCCUGUACAGAACG [U26A C62U G67A] | 0.648 |
| GUUCCGUUGGCGUAAUGGUAACGCAUCUCCCUCCUAAGGAGAAGACUGCUGGUUCGAGUCCCGUACGGAACG [G25A G50U] | 0.826 |
| GUUCUGUUGGCGUAAUGGUAACGCGUCUCCGCCCUACGGAGAAGACUGCCGGUUCGAGUCCCGUACGGCACG [C5U C31G U32C A37C G50C A69C] | ≤ 0.5 |
| GUUCCGUUGGCGUAAUGGUAACGCGCCUCCCUCCUAAGGAGAAGACUGCGGAUUCGAGUCCCGUACGGAACG [U26C G52A] | 0.748 |
| GUUCCGUUGGCGUAGUGGUGACGCGUCUCCCUCCUAAGGAGAAGACUGAGGGUUCGAGUCCUGUACGGAACG [A15G A20G C49A C62U] | 0.567 |
| GUUCCGUUGGUGUAAUGGUAACGCGUCUCGCUCCUAAGGAGAAGACUGCGGGUUCCAGUCCCGUACGGAACG [C11U C30G G56C] | ≤ 0.5 |
| GUUCCGAUGGCGUAAUGGUAACGCGUCUCCCUCCUAAGGAGAAGACUGCGGGUUCGAGUCGCGUACGGAACG [U7A C61G] | 0.563 |
| GUCCCGCUGGCGUAAUGGAAACACGUCUGCCUCCUAAGGAGAAGUCUGCGGGUUCGAGUGUCGUACGGGACG [U3C U7C U19A G23A C29G A45U C60G C61U A69G] | ≤ 0.5 |
| GUUCCGUUGGCGUAAUGGUAACGCGUCUCACUCCUUACGAGAAGACUGCGGGUUCGAGUCCCGUAAGGAACG [C30A A36U G38C C66A] | 0.577 |
| GUUCCGUUGGCGUAAUGGUAACGCGUCUACCUCCUAAGGAGAAGACUGCGCGUUCGAGUCCCGUACGGAACG [C29A G51C] | ≤ 0.5 |
| GUUCCGUUAGCGUAAUGGUAACGGGUCUCCCUCGUAAGGAGACGACUGCGGGUUCGAGUCCCGUACGGAACG [G9A C24G C34G A43C] | ≤ 0.5 |
| GUUCCGAUGGCGUAAUGGUAACGCGUCUGCCUCCUAAGGAGAAGAGUGCGGGUUCGAGUCCCGUACGGAACG [U7A C29G C46G] | ≤ 0.5 |
| GUUCCGUUGGCGUAAUGGUAACGCGUCUCCCUCCUAAGAAGAAGACUGCGGGUUCGAGUGCCGUACGGAACG [G39A C60G] | 0.666 |
| GUUCCGUUGGCGGAAUGGUAACGCGUCUCCCUCCUAAGGAGAAGACUGCGGGUUGGAGUACCGUACGGAACG [U13G C55G C60A] | ≤ 0.5 |
